ChEMBL document CHEMBL1649428, “An ABC transporter of Streptococcus pneumoniae involved in susceptibility to vancoresmycin and bacitracin” (2009)
In brackets after ≈: the same amount, converted by molar mass. Bridge positions count the residues as written; N and C are the ends. Square brackets hold non-standard residues; d marks the D form. Peptide text beside a SMILES is read from it. * marks the point of attachment. Ileψ(thiazoline)Cys = CC[C@H](C)[C@H](N)C1=N[C@H](C(=O)*)CS1; dOrn = NCCC[C@@H](N)C(=O)O

Assays:
Assay type in all cases: functional
[1] = system: Streptococcus pneumoniae; assay: Antimicrobial activity against Streptococcus pneumoniae R6 by agar dilution method
Procedure, shortened: (§1)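 Agar dilution MIC against the strain. Vancoresmycin was tested at 0.3 to 0.8 μg/ml in 0.05 μg/ml steps, diluted from a 0.5 mg/ml methanol stock kept at −20°C. Bacitracin was tested at 0.5 to 6 μg/ml in 0.2 μg/ml steps. Pneumococci are routinely grown at 37°C. MIC is the mean of three independent experiments.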

[2] = system: Streptococcus pneumoniae; assay: Antimicrobial activity against Streptococcus pneumoniae R6 transformed with DNA containing spr0813 C1744T mutant gene selected after drug exposure by agar dilution method; procedure, shortened: as §1
[3] = system: Streptococcus pneumoniae; assay: Antimicrobial activity against copY and cyl deficient Streptococcus pneumoniae VarE mutant by agar dilution method
[4] = system: Streptococcus pneumoniae; assay: Antimicrobial activity against copY and cyl deficient Streptococcus pneumoniae VarA mutant by agar dilution method
[5] = system: Streptococcus pneumoniae; assay: Antimicrobial activity against Streptococcus pneumoniae R6 transformed with DNA containing spr0813 C1744T mutant gene selected after vancoresmycin exposure by agar dilution method; procedure, shortened: as §1
[6] = system: Streptococcus pneumoniae; assay: Antimicrobial activity against Streptococcus pneumoniae VarG transformed with spr0813 C1744T mutant gene by agar dilution method; procedure, shortened: as §1
[7] = system: Streptococcus pneumoniae; assay: Antimicrobial activity against Streptococcus pneumoniae R6 transformed with DNA containing spr0813 C1744T::aphIII mutant gene selected after kanamycin exposure by agar dilution method; procedure, shortened: as §1
[8] = system: Streptococcus pneumoniae; assay: Antimicrobial activity against kanamycin-resistant and spr0811-spr0813::aphIII deficient Streptococcus pneumoniae R6 by agar dilution method; procedure, shortened: as §1
[9] = system: Streptococcus pneumoniae; assay: Antimicrobial activity against copY and cyl deficient Streptococcus pneumoniae VarF mutant by agar dilution method
[10] = system: Streptococcus pneumoniae; assay: Antimicrobial activity against kanamycin-resistant and spr0811-spr0813::aphIII deficient Streptococcus pneumoniae VarG by agar dilution method; procedure, shortened: as §1

Row | Structure (SMILES) | MIC [1] [µg/mL] | MIC [2] [µg/mL] | MIC [3] [µg/mL] | MIC [4] [µg/mL] | MIC [5] [µg/mL] | MIC [6] [µg/mL] | MIC [7] [µg/mL] | MIC [8] [µg/mL] | MIC [9] [µg/mL] | MIC [10] [µg/mL]
1 | CC[C@H](C)[C@H](N)C1=N[C@H](C(=O)N[C@@H](CC(C)C)C(=O)N[C@H](CCC(=O)O)C(=O)N[C@H](C(=O)N[C@H]2CCCCNC(=O)[C@H](CC(N)=O)NC(=O)[C@@H](CC(=O)O)NC(=O)[C@H](Cc3cnc[nH]3)NC(=O)[C@@H](Cc3ccccc3)NC(=O)[C@H]([C@@H](C)CC)NC(=O)[C@@H](CCCN)NC2=O)[C@@H](C)CC)CS1 [BACITRACIN] ({Ileψ(thiazoline)Cys}-L[dE]IK[dOrn]I[dF]H[dD]N; lactam 4-C) | 4.8 (≈ 3.37 µM) | 1 (≈ 0.703 µM) | 5.2 (≈ 3.65 µM) | 5.2 (≈ 3.65 µM) | 1 (≈ 0.703 µM) | 1 (≈ 0.703 µM) | 1 (≈ 0.703 µM) | 1 (≈ 0.703 µM) | 5.2 (≈ 3.65 µM) | 1 (≈ 0.703 µM)
2 | C/C(=C\CC(O)CC(O)CCC(C)C(O)C(C)C(O)CCCC(O)C(C)C(O)/C(C)=C/C(C)C(=O)/C(C)=C/C(O)C(O)CC(O)CC(OC1OC(C)C(O)C(N)C1O)C(C)CCC(O)CC(O)CCC(C)C(O)C(C)C(O)C(C)C)C(=O)C1=C(O)/C(=C/C(C)C)N(C)C1=O (centres undefined) [VANCORESMYCIN] | 0.4 (≈ 0.298 µM) | 0.5 (≈ 0.372 µM) | 0.7 (≈ 0.521 µM) | 0.7 (≈ 0.521 µM) |  | 0.5 (≈ 0.372 µM) | 0.5 (≈ 0.372 µM) | 0.4 (≈ 0.298 µM) | 0.65 (≈ 0.484 µM) | 0.4 (≈ 0.298 µM)
